From PubChem
Myeloid diff 2: compounds promoting myeloid differentiation. 360,000 compounds, 1% hits. ER-HoxA9 myeloid progenitors, lysozyme-GFP differentiation, flow cytometry. calls only at 10 µM;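 active means normalized GFP-positive differentiation at or above the plate's own cutoff, the solvent-only control mean plus 3 SD; inconclusive means no clear call, values can overlap the other calls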;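 further: cells exposed to compound for four days before flow analysis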
core dimer inh: HCV core protein dimerization inhibition. inhibition, % at 5 µM. 300,000 compounds, 0.33% hits. TR-FRET GST/Flag-core106 dimerization, 1536-well;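 active means inhibition above the mean of all tested compounds plus 3 SD, set per screening campaign, cut at about 45% in these data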
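Assay system – GST-tagged and Flag-tagged HCV core protein residues 1-106 · Quantity – core106 proteins, GST 13.5 nM and Flag 17 nM · Benchmarks – unlabelled core106 and no-GST-core106 wells · Read-out basis – percent inhibition of core106 dimerization signal · Detection – time-resolved FRET, ex 340 nm, em 617 and 671 nm · Schedule – 4 h at 22.5 °C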
NadD inh: inhibitors of Staphylococcus aureus NadD; 360,000 compounds, 0.78% hits; purified NadD enzyme, colorimetric absorbance read-out; AID 602399; inhibition, % at 20 µM; in the data active means inhibition above about 26%
Fh CTSL1 inh: blocks F. hepatica cathepsin L1 in PFM18AAP counter-screen. recombinant F. hepatica cathepsin L1, Z-Leu-Arg-MCA fluorescence. 300,000 compounds, 0.49% hits. inhibition, % at 5.96 µM. AID 1906;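 active means inhibition above the mean of all tested compounds plus 3 SD, set per screening campaign, cut at about 17% in these data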
PP1 counter: counter-screen for PP5 inhibitors: inhibitors of human PP1-alpha; P62136; purified PP1alpha, OMFP fluorescence; inhibition, % at 6.7 µM; 320,000 compounds, 0.9% hits;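 active means inhibition above the mean inhibition of all tested compounds plus 3 SD, computed separately for each screening campaign, cut at about 15% in these data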
PP5 inh: inhibitors of human protein phosphatase 5 (PP5). P53041. purified PP5c, OMFP substrate fluorescence. inhibition, % at 6.7 µM. 320,000 compounds, 0.18% hits;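 active means inhibition above the campaign's mean inhibition across all tested compounds plus 3 SD, cut at about 9.5% in these data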
Target sequence (P53041 whole entry, looked up): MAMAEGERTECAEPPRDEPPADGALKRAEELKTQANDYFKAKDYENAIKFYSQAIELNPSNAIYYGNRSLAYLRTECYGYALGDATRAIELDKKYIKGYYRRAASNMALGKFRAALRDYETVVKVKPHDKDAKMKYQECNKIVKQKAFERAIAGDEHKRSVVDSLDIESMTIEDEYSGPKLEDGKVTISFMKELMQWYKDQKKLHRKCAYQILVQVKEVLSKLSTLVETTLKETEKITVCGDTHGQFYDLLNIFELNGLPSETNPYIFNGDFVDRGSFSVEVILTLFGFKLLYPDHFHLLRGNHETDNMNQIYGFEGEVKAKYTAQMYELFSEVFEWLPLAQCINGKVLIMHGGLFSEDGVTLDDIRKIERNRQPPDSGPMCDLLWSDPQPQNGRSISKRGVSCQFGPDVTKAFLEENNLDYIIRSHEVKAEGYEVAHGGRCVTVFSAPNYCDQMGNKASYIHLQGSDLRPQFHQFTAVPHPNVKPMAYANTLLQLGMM
PP5 inh confirm: PP5 (human) inhibition, confirmation | shares compounds with PP5 inh | Purified PP5, fluorogenic phosphatase substrate, fluorescence | inhibition, % at 6.7 µM | 460 compounds, 22% hits | AID 2331; in the data active means inhibition above about 9.5%
PP1 counter 3x: PP1 phosphatase inhibition, counter-screen for PP5 inhibitors | AID 2355 | 460 compounds, 4% hits | shares compounds with PP5 inh | inhibition, % at 6.7 µM | PP1 enzyme, fluorescent phosphatase substrate; in the data active means inhibition above about 16%
Each line names hits and unclear results; the compound was inactive in the other large screens (follow-up assays come after a bar, where shown). Hits are enriched below; roughly 3.1% of the tested compounds scored in any of these assays.

CC(=O)N1C[C@H]2CON(C)[C@H]2C[C@H]1c1cccc(N2CCOCC2)c1	none (no result: core dimer inh, Fh CTSL1 inh, PP1 counter, PP5 inh)
O=C(NC1(O)C(=O)c2ccccc2C1=O)c1c(Cl)cccc1Cl	Fh CTSL1 inh 53.8, PP5 inh 16.4 | PP5 inh confirm 41.5 | PP1 counter 3x inactive
CCOC(=O)CSc1nnc([C@H](Cc2ccccc2)NC(=O)OC(C)(C)C)o1	none
CCCCCCC(CC(=O)NCc1cccnc1)CC(=O)NCc1cccnc1	none
Cc1csc(NC(=O)C2C3C=CC(O3)C2C(=O)O)n1 (stereo not given)	PP5 inh 15.5 | PP5 inh confirm 15.1 | PP1 counter 3x inactive
CCCN1CC=C2C(C#N)=C(N)C(C#N)(C#N)C(c3cccc(OC)c3OC)C2C1 (stereo not given)	none
CC(=O)c1cccc(NC(=S)NCCC2=CCCCC2)c1	none
O=C(c1cccs1)N1C[C@@H](n2cc(C3CC3)nn2)[C@H](O)C[C@@H]1c1ccccc1	none (no result: core dimer inh, Fh CTSL1 inh, PP1 counter, PP5 inh)
CCOC(=O)Cc1csc(NC(=O)c2ccc(Cl)nc2)n1	PP5 inh 13.1 | PP5 inh confirm inactive | PP1 counter 3x inactive
COc1ccc2c(ccc[n+]2CC(=O)c2ccc(C)cc2)c1	none
COc1cc2c(cc1OC)C(c1cccs1)N(C(=O)C(C)C)CC2 (stereo not given)	PP5 inh 9.9 | PP5 inh confirm inactive | PP1 counter 3x inactive
COc1cccc(-c2noc(-c3cccnc3)n2)c1	none
Cc1snc(S(=O)(=O)/C(C#N)=N/Nc2ccc(C(F)(F)F)cc2)c1C#N	PP5 inh 10.3 | PP5 inh confirm inactive | PP1 counter 3x inactive
COc1ccc(-n2c(Cc3ccccc3)nnc2SCc2ccc([N+](=O)[O-])cc2)cc1	none
O=C(Nc1ccc(C(O)(C(F)(F)F)C(F)(F)F)cc1)c1ccc(Cl)c([N+](=O)[O-])c1	PP5 inh 11.1 | PP5 inh confirm inactive | PP1 counter 3x inactive
O=C(NC1(O)C(=O)c2ccccc2C1=O)c1ccccc1	Fh CTSL1 inh 63.9, PP5 inh 14.8 | PP5 inh confirm 38.7 | PP1 counter 3x inactive
CCOC(=O)c1cc(-c2csc(-c3ccc(C(F)(F)F)cc3)n2)on1	none
O=C1C(c2ccccc2)=[N+]([O-])c2ccccc21	Myeloid diff 2 inconclusive, Fh CTSL1 inh 31.0, PP5 inh 10.3 | PP5 inh confirm 36.0 | PP1 counter 3x 87.6
COc1cccc(C(C[N+](=O)[O-])c2c(C)[nH]n(-c3ccccc3)c2=O)c1 (stereo not given)	Myeloid diff 2 inconclusive, Fh CTSL1 inh 101.2, PP5 inh 12.0 | PP5 inh confirm inactive | PP1 counter 3x inactive
COc1ccc(C2CC3(O)CC(C#N)(C(=O)N3)C2(C#N)C#N)cc1 (stereo not given)	none
O=C(O)C1C2C=CC(O2)C1C(=O)Nc1cccc(C(F)(F)F)c1 (stereo not given)	PP5 inh 32.8 | PP5 inh confirm inactive | PP1 counter 3x inactive
Cc1cccc(CNC(=O)C2CCC(=O)N(CC3CCCCC3)C2)c1 (stereo not given)	none (no result: core dimer inh, Fh CTSL1 inh, PP1 counter, PP5 inh)
CCOC(=O)c1cccc(NC(=O)CSc2nnc(COc3ccccc3)n2CC)c1	PP5 inh 12.1 | PP5 inh confirm inactive | PP1 counter 3x inactive
CN(C)S(=O)(=O)c1ccc(NC(=O)c2cc3ccccc3o2)cc1	PP5 inh 10.2 | PP5 inh confirm inactive | PP1 counter 3x inactive
O=C(O)c1nnn(-c2cc(C(F)(F)F)cc(C(F)(F)F)c2)c1-c1ccccc1	Fh CTSL1 inh 45.5, PP5 inh 19.9 | PP5 inh confirm inactive | PP1 counter 3x inactive
COCCN1C(=O)CSCC1(C)C(=O)Nc1ccc2c(c1)OCCO2 (stereo not given)	none (no result: core dimer inh, NadD inh, Fh CTSL1 inh, PP1 counter, PP5 inh)
COc1ccc(S(=O)(=O)Nc2cccc(SC)c2)cc1C(=O)N1CCOCC1	none
Cc1cccc(NC(=O)c2cccc(NC3=NC4CS(=O)(=O)CC4S3)c2)c1 (stereo not given)	none
Cc1cc(C)cc(NC(=O)C2C3C=CC(O3)C2C(=O)O)c1 (stereo not given)	PP5 inh 19.9 | PP5 inh confirm inactive | PP1 counter 3x 18.9
Cc1nn(C2CCS(=O)(=O)C2)c(C)c1CN(C)C(=O)c1ccc(F)cc1 (stereo not given)	none (no result: core dimer inh, Fh CTSL1 inh, PP1 counter, PP5 inh)
